Screens as filed in PubChem.
Shown are actives, neighbours in structure and some others; about 8.7% of the full set was active somewhere.
Ecoli tolC – blocks growth of E. coli BW25113 tolC mutant. OD615. growth inhibition, % at 10 µM (by protocol). hit rate 2.2% among 65,000. AID 573;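 active = growth inhibition at or above a cutoff equal to the mean over every tested compound plus 3 SD, cut at about 60% in these data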;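 also: growth measured after 20 h incubation at 37 °C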
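signal = optical density read at 615 nm | test system = E. coli ΔtolC::kan strain BW25113 | timing = 20 h compound exposure of bacteria at 37 °C | buffer or medium = LB medium plus 50 µg/mL kanamycin | compound dosing = 10 µM final, single dose | evaluation = % inhibition of E. coli growth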
Cav3 T inh – inhibitors of human Cav3.2 T-type calcium channel. B-score at 10 µM. O95180. hit rate 4% among 100,000. AID 449739. Cav3.2-expressing cells, Fluo-4 calcium fluorescence FDSS; hits give low values;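 active = single-dose well whose peak fluorescence ratio is a statistical outlier from its plate by either plate-standardised score or position-corrected B-score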
PostGolgi yeast – growth inhibition of a yeast mutant, post-Golgi transport screen; post-Golgi transport phenotypic cell assay; inhibition, % at 10 µM; hit rate 0.9% among 98,000; AID 739;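 also: yeast cells grown in 1536-well plates; yeast grown about 18 h at 30C before absorbance read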
PostGolgi ctrl – yeast control strain growth, post-Golgi counter-screen; inhibition, % at 10 µM; efflux-deficient yeast background strain, growth absorbance A615, 16 h; AID 738; hit rate 5% among 98,000
PTK2B oligo ant – antagonists of human Pyk2 oligomerization. z-score (the deposit names both 25 µM and 10 µM). Q14289. AID 1347419. Q293 cells, Pyk2 FERM NanoBiT luminescence; hits give low values. hit rate 0.83% among 99,000;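 active = Z-score of -3 or lower, scaled per plate to the spread of control and sample wells; inactive = z-score above -3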;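 also: negative z-score means lost luminescence so less FERM oligomerization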
E coli WT exp – blocks growth of wild type E. coli BW25113 | OD600 absorbance | growth inhibition, % at 100 µM | hit rate 0.15% among 98,000 | AID 710;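 active = growth inhibition above about 50% at one test dose, limit read from the data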;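 also: growth measured after 20 h incubation at 37 °C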
Numbers stand for hits; 0 = inactive; - = no result shown. Rule as the data show it, unless noted: active = inhibition above about 30%; inactive = the rest.

SMILES	Ecoli tolC	Cav3 T inh	PostGolgi yeast	PostGolgi ctrl	PTK2B oligo ant	E coli WT exp
CC1CCC(n2c(=S)[nH]c3ccccc3c2=O)CC1 (configuration not stated)	0	0	0	49	0	0
O=C(OCC(=O)N1CCN(C(=O)COC(=O)c2ccncc2)CC1)c1ccncc1	0	0	0	0	0	0
O=C(Nc1ncc(C(F)(F)F)cc1Cl)C1COc2ccccc2O1 (configuration not stated)	0	0	0	0	0	0
Cc1cc(C)n(CCOc2ccc(Cl)cc2Cl)n1	0	0	0	35	0	0
Cn1cnc2c1c(=O)n(CC(O)CO)c(=O)n2C (configuration not stated)	0	0	0	0	0	0
CCN(Cc1ccccc1)S(=O)(=O)c1ccc(C(=O)Nc2nnc(-c3ccccc3OC)o2)cc1	98	-	0	0	-3.9	0
CC1(C)CC(=O)c2cc(OCC(=O)NCCCN3CCN(c4ccc(F)cc4)CC3)ccc2O1	0	0	0	0	0	0
Cc1ccc(-c2nnc(-c3ccccc3)c(N3CCOCC3)n2)cc1	-	0	0	0	0	0
Cc1ccc(OC(=O)CCc2c(C)nc3ncnn3c2C)cc1	0	0	0	0	0	0
CC(C)Oc1ccc(C(=O)NC2(C(F)(F)F)NC(=O)N(CCCc3ccccc3)C2=O)cc1 (configuration not stated)	-	-	-	-	0	-
COc1ccc(Cn2nnnc2C(CC(C)C)N2CCN(c3ccccc3)CC2)cc1 (configuration not stated)	0	0	0	63	0	0
COc1ccc(Cc2nn3c(-c4cc(OC)c(OC)c(OC)c4)nnc3s2)cc1	0	0	0	35	0	0
O=C(CSCC(=O)N1CCCCC1)Nc1nc(-c2cccs2)cs1	0	-3.7	0	0	-	0
CC(C)CC(c1nnnn1C(C)C)N1CCN(c2ccccc2)CC1 (configuration not stated)	-	0	0	61	0	0
O=C1Nc2ccccc2C12Nc1ccccc1-c1nc3ccccc3n12 (configuration not stated)	0	-4.8	0	0	0	0
O=C(CCCOc1ccc(Cl)cc1Cl)Nc1cccnc1	-	-	69	39	0	0
C=CCn1cnc2scc(-c3ccc(C)cc3)c2c1=O	-	0	0	0	0	0
CCOC(=O)Cc1csc(NC(=O)c2ccc(NC(C)=O)cc2)n1	-	0	-	-	0	-
CCC(C)NCCOCCOc1ccc(C)cc1Br (configuration not stated)	-	0	0	37	0	0
Cc1ccc(OS(=O)(=O)c2ccccc2)c(/C=N/N=C2\NC(=O)C(C)S2)c1 (configuration not stated)	-	0	0	41	0	0
O=C(CSc1ncn(-c2ccccc2)n1)Nc1nc2c(s1)CCCC2	61	-4.2	0	46	0	0
COc1ccc2c(c1OC)C(=O)N1N=C(c3ccc(O)cc3)CC21 (configuration not stated)	-	0	0	0	0	0
Cc1noc(C)c1COc1cccc(C(=O)NCc2ccccc2Cl)c1	-	0	0	0	0	0
CC1CCCCC1NC(=O)c1cncc(Br)c1 (configuration not stated)	0	0	0	0	0	0
CCn1c(/C=C2/C(=O)N(C)c3ccccc32)nc2ccccc2c1=O	-	-	0	0	0	0
SMILES	Ecoli tolC	Cav3 T inh	PostGolgi yeast	PostGolgi ctrl	PTK2B oligo ant	E coli WT exp
FC(F)(F)c1cc(C(F)(F)F)c2ccc(N3CCN(c4ccc(Cl)cc4)CC3)nc2n1	-	-7.03	0	0	0	0
Cc1cnc(Nc2nc3ccccc3o2)nc1C(=O)Nc1cccc(C(F)(F)F)c1	0	-6.1	0	0	0	0
FC(F)(F)c1cccc(N2CCN(c3nnnn3-c3ccccc3)CC2)c1	69	0	0	0	0	0
CC(C)(C)C(=O)/C=c1\[nH]c(=O)/c(=C\c2ccc(C#N)cc2)s1	0	0	0	0	0	0
CCOC(=O)c1ccc(N2C(=O)c3n[nH]c(C)c3C2c2ccccn2)cc1 (configuration not stated)	0	-	0	0	-	0
COc1ccc(/C(O)=C2/C(=O)C(=O)N(CC3CCCO3)C2c2cccc(OC)c2)cc1 (configuration not stated)	100	0	0	0	0	0
CCOC(=O)C1=C(CSc2nc(-c3ccncc3)ccc2C#N)OC(N)=C(C#N)C1c1cccnc1 (configuration not stated)	0	-5	0	0	0	0
Cc1nnc(SCC(=O)Nc2nc3c(s2)CC(C)CC3)s1 (configuration not stated)	0	0	0	0	0	0
CCc1cc2cccc(C)c2nc1SCC(=O)NNC(=O)c1ccco1	-	0	0	38	0	0
COc1ccc(CCCc2nnc(SCC(=O)Nc3cc(C)c(C)cc3Br)o2)cc1	0	-5.15	0	0	0	0
COc1ccc(OCc2nc3ccccc3[nH]2)cc1	-	0	0	0	0	0
CC(=O)NC(CC(C)C)C(=O)NC(=O)NCc1ccccc1 (configuration not stated)	0	0	0	0	0	0
